This note sets out measurements from ChEMBL document CHEMBL3044673, “Design, synthesis and insecticidal activity of novel phenylpyrazoles containing a 2,2,2-trichloro-1-alkoxyethyl moiety” (2010).

Usually mortality stands for the percentage killed.

Common to all, as to assay type: functional
In test [1] the test system is Culex pipiens pallens. In words: Insecticidal activity against Culex pipiens pallens (mosquito) assessed as insect mortality at 100 ug/kg measured 1 day post compound treatment. As to conditions: for mortality at 0.1 mg/kg: Culex pipiens, 24 h. An outline of the steps:
(§1)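 Fourth-instar Culex pipiens pallens larvae, 20 per test, were laboratory-reared and placed in 100 mL of test solution made by adding 1 mL of compound dilution to 99 mL of water. Tests were held at 25±1 °C, percentage mortality was scored 1 day after treatment, and each test was run three times.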

For test [2], the system named is Aphis craccivora. Kind of test: Insecticidal activity against Aphis craccivora (cowpea aphid) infested tender soybean shoots exposed to 50 mg/kg test compound solution assessed as insect mortality measured 24 hr post compound treatment. In a few lines:
(§2)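 Soybean tender shoots carrying 60 aphids were dipped in test solutions. Solutions were made from a 200 mg L^-1 stock in dimethylformamide, diluted with water containing TW-20. Insects were laboratory-reared, tests were held at 25±1 °C, and mortality was scored.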

The test system of test [3] is Aphis craccivora. Kind of test: Insecticidal activity against Aphis craccivora (cowpea aphid) infested tender soybean shoots exposed to 5 mg/kg test compound solution assessed as insect mortality measured 24 hr post compound treatment. As to conditions: for mortality at 5 mg/kg: Aphis craccivora, 24 h; for mortality: 5 mg/kg. In a few lines: as §2
Test [4] has as its system Plutella xylostella. Kind of test: Insecticidal activity against Plutella xylostella (diamondback moth) grown on compound pre-treated fresh cabbage leaves assessed as insect mortality at 5 mg/kg measured 3 days post compound treatment by leaf-dip method. The settings on record: for mortality at 5 mg/kg: Plutella xylostella; for mortality: 5 mg/kg. In a few lines:
(§3)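 Leaf-dip stomach-toxicity assay on laboratory-reared diamondback moth. Test solutions came from a 200 mg L^-1 stock in dimethylformamide, diluted with water containing TW-20. Control leaves were treated with water and dimethylformamide. Tests were held at 25±1 °C, percentage mortality was scored 3 days after treatment, and each treatment was run three times.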

Test [5] relates to Plutella xylostella. Kind of test: Insecticidal activity against Plutella xylostella (diamondback moth) grown on compound pre-treated fresh cabbage leaves assessed as insect mortality at 200 mg/kg measured 3 days post compound treatment by leaf-dip method. In a few lines: as §3
The test system of test [6] is Aphis craccivora. Kind of test: Insecticidal activity against Aphis craccivora (cowpea aphid) infested tender soybean shoots exposed to 200 mg/kg test compound solution assessed as insect mortality measured 24 hr post compound treatment. In a few lines:
as §2

The subject of test [7] is Plutella xylostella. In words: Insecticidal activity against Plutella xylostella (diamondback moth) grown on compound pre-treated fresh cabbage leaves assessed as insect mortality at 50 mg/kg measured 3 days post compound treatment by leaf-dip method. In a few lines: as §3
The test system of test [8] is Culex pipiens pallens. Kind of test: Insecticidal activity against Culex pipiens pallens (mosquito) assessed as insect mortality at 50 ug/kg measured 1 day post compound treatment. As to conditions: 24 h. In a few lines:
as §1

In test [9] the test system is Aphis craccivora. Kind of test: Insecticidal activity against Aphis craccivora (cowpea aphid) infested tender soybean shoots exposed to 100 mg/kg test compound solution assessed as insect mortality measured 24 hr post compound treatment. An outline of the steps:
as §2

In test [10] the test system is Aphis craccivora. In words: Insecticidal activity against Aphis craccivora (cowpea aphid) infested tender soybean shoots exposed to 10 mg/kg test compound solution assessed as insect mortality measured 24 hr post compound treatment. The settings on record: for mortality at 10 mg/kg: Aphis craccivora, 24 h. In a few lines:
as §2

Test [11] relates to Plutella xylostella. Kind of test: Insecticidal activity against Plutella xylostella (diamondback moth) grown on compound pre-treated fresh cabbage leaves assessed as insect mortality at 10 mg/kg measured 3 days post compound treatment by leaf-dip method. As to conditions: for mortality at 10 mg/kg: Plutella xylostella; for mortality: 10 mg/kg. An outline of the steps:
as §3

Test [12] relates to Plutella xylostella. Kind of test: Insecticidal activity against Plutella xylostella (diamondback moth) grown on compound pre-treated fresh cabbage leaves assessed as insect mortality at 25 mg/kg measured 3 days post compound treatment by leaf-dip method. The settings on record: for mortality at 25 mg/kg: Plutella xylostella. An outline of the steps:
as §3

The subject of test [13] is Plutella xylostella. In words: Insecticidal activity against Plutella xylostella (diamondback moth) grown on compound pre-treated fresh cabbage leaves assessed as insect mortality at 100 mg/kg measured 3 days post compound treatment by leaf-dip method. In a few lines: as §3
Test [14] concerns Aphis craccivora. In words: Insecticidal activity against Aphis craccivora (cowpea aphid) infested tender soybean shoots exposed to 25 mg/kg test compound solution assessed as insect mortality measured 24 hr post compound treatment. In a few lines: as §2
The test system of test [15] is Aphis craccivora. In words: Insecticidal activity against Aphis craccivora (cowpea aphid) infested tender soybean shoots exposed to 2.5 mg/kg test compound solution assessed as insect mortality measured 24 hr post compound treatment. As to conditions: for mortality at 2.5 mg/kg: Aphis craccivora, 24 h. In a few lines: as §2
In test [16] the test system is Culex pipiens pallens. Kind of test: Insecticidal activity against Culex pipiens pallens (mosquito) assessed as insect mortality at 25 ug/kg measured 1 day post compound treatment. As to conditions: 24 h. An outline of the steps:
as §1

Test [17] deals with Plutella xylostella. Kind of test: Insecticidal activity against Plutella xylostella (diamondback moth) grown on compound pre-treated fresh cabbage leaves assessed as insect mortality at 2.5 mg/kg measured 3 days post compound treatment by leaf-dip method. In a few lines:
as §3

As to `CC[S+]([O-])c1c(C#N)nn(-c2c(Cl)cc(C(F)(F)F)cc2Cl)c1NC(OCCCl)C(Cl)(Cl)Cl` (stereo not given), the mortality at 0.1 mg/kg in [1] is 100%. The mortality at 50 mg/kg in [2] and in test [7] was 100% in each case. Also, the mortality at 5 mg/kg in test [3] and in test [4] was 0% each time. The mortality at 200 mg/kg in [5] and in [6] was 100% in each case. In addition, the mortality at 0.05 mg/kg in test [8] amounted to 0%. Also, the mortality at 100 mg/kg in test [9] and in [13] was 100% in each case. Moreover, the mortality at 10 mg/kg in [10] stood at 48%; in test [11] it was 32%. Moreover, the figures for the mortality at 25 mg/kg in test [12] and in test [14] were 46% and 100%, respectively.
Regarding `CC[S+]([O-])c1c(C#N)nn(-c2c(Cl)cc(C(F)(F)F)cc2Cl)c1NC(OCCF)C(Cl)(Cl)Cl` (stereo not given), the mortality at 2.5 mg/kg in [15] stood at 43%. Besides, the mortality at 0.1 mg/kg in [1] is 100%. Further, the mortality at 50 mg/kg in [2] was found to be 100%; in [7] it was 91%. Also, the mortality at 5 mg/kg in test [3] was 73%; in test [4] it was 0%. Moreover, the mortality at 200 mg/kg in [5] and in test [6] was 100% in each case. Moreover, the mortality at 0.05 mg/kg in [8] was 20%. Also, the mortality at 100 mg/kg in test [9] and in test [13] was 100% each time. The mortality at 10 mg/kg in [10] stood at 100%; in [11], 30%. Also, the mortality at 25 mg/kg in [12] is 46%; in [14] it was 100%.
In the case of `CCOC(Nc1c([S+]([O-])CC)c(C#N)nn1-c1c(Cl)cc(C(F)(F)F)cc1Cl)C(Cl)(Cl)Cl` (stereo not given), the mortality at 2.5 mg/kg in [15] and in test [17] was 0% in each case. Also, the mortality at 0.1 mg/kg in test [1] stood at 100%. Further, the mortality at 50 mg/kg in test [2] and in [7] was 100% throughout. Further, the results for the mortality at 5 mg/kg in test [3] and in test [4] were 81% and 29%, respectively. The mortality at 200 mg/kg in test [5] and in test [6] was 100% each time. The mortality at 0.025 mg/kg in test [16] amounted to 40%. For the same compound, the mortality at 0.05 mg/kg in [8] stood at 100%. Further, the mortality at 100 mg/kg in test [9] and in test [13] was 100% in each case. The mortality at 10 mg/kg in test [10] is 100%; in test [11], 72%. Besides, the mortality at 25 mg/kg in test [12] and in test [14] was 100% each time.
Turning to `CC[S+]([O-])c1c(C#N)nn(-c2c(Cl)cc(C(F)(F)F)cc2Cl)c1NC(OC)C(Cl)(Cl)Cl` (stereo not given), in test [15], the mortality at 2.5 mg/kg stood at 0%. The mortality at 0.1 mg/kg in test [1] was found to be 100%. The mortality at 50 mg/kg came to 100% in test [2] and 86% in [7]. Moreover, the mortality at 5 mg/kg in test [3] amounted to 76%. Also, the mortality at 200 mg/kg in test [5] and in [6] was 100% each time. Further, the mortality at 0.025 mg/kg in [16] came out at 0%. For the same compound, the mortality at 0.05 mg/kg in test [8] came out at 100%. Further, the mortality at 100 mg/kg in test [9] and in [13] was 100% in each case. The mortality at 10 mg/kg in test [10] worked out at 87%; in test [11], 0%. The mortality at 25 mg/kg in test [12] was found to be 31%; in [14], 96%.
In the case of `CCOC(Nc1c([S+](C)[O-])c(C#N)nn1-c1c(Cl)cc(C(F)(F)F)cc1Cl)C(Cl)(Cl)Cl` (stereo not given), the mortality at 2.5 mg/kg in [15] and in [17] was 0% throughout. In addition, the mortality at 0.1 mg/kg in [1] was determined as 100%. For the same compound, the mortality at 50 mg/kg in [2] and in [7] was 100% in each case. The mortality at 5 mg/kg in test [3] and in test [4] was 63% in each case. Further, the mortality at 200 mg/kg in [5] and in [6] was 100% each time. Moreover, the mortality at 0.025 mg/kg in test [16] was determined as 30%. The mortality at 0.05 mg/kg in test [8] came out at 100%. Moreover, the mortality at 100 mg/kg in test [9] and in [13] was 100% in each case. Also, the mortality at 10 mg/kg in test [10] and in test [11] was 85% in each case. Also, the mortality at 25 mg/kg in test [12] and in test [14] was 100% throughout.
For the compound `C[S+]([O-])c1c(C#N)nn(-c2c(Cl)cc(C(F)(F)F)cc2Cl)c1NC(OCCF)C(Cl)(Cl)Cl` (stereo in doubt; 7d-1), the mortality in [15] (2.5 mg/kg) amounted to 43%; in test [1], 20%; in test [3], 72%; in test [4] it was 56%; in test [11], 77%; in [12] (25 mg/kg), 92%.
Consider `C[S+]([O-])c1c(C#N)nn(-c2c(Cl)cc(C(F)(F)F)cc2Cl)c1NC(OCCF)C(Cl)(Cl)Cl` (stereo in doubt; 7d-2), for which the figures for the mortality at 2.5 mg/kg in [15] and in test [17] were 46% and 0%, respectively. The mortality in [1] is 50%. Further, the mortality at 50 mg/kg in test [2] and in test [7] was 100% throughout. For the same compound, the values for the mortality at 5 mg/kg in test [3] and in test [4] were 70% and 54%, respectively. In addition, the mortality at 200 mg/kg in [5] and in test [6] was 100% throughout. For the same compound, the mortality at 100 mg/kg in test [9] and in test [13] was 100% each time. For the same compound, the mortality at 10 mg/kg in test [10] stood at 100%; in test [11], 76%. Further, the results for the mortality at 25 mg/kg in test [12] and in [14] were 89% and 100%, respectively.
With `C[S+]([O-])c1c(C#N)nn(-c2c(Cl)cc(C(F)(F)F)cc2Cl)c1NC(OCCCl)C(Cl)(Cl)Cl` (stereo in doubt; 7e-1), the mortality is listed as 100% in [1]; 61% in [3]; 60% in [4]; 96% in test [10] (10 mg/kg); 81% in test [11]. Also, in test [8], the mortality at 0.05 mg/kg was found to be 40%.
For `C[S+]([O-])c1c(C#N)nn(-c2c(Cl)cc(C(F)(F)F)cc2Cl)c1NC(OCCCl)C(Cl)(Cl)Cl` (stereo in doubt; 7e-2), the mortality at 2.5 mg/kg in test [15] and in test [17] was 0% in each case. In addition, the mortality in test [1] is on record as 50%. The mortality at 50 mg/kg in test [2] and in test [7] was 100% throughout. Moreover, the values for the mortality at 5 mg/kg in test [3] and in [4] were 68% and 56%, respectively. Besides, the mortality at 200 mg/kg in [5] and in [6] was 100% in each case. Further, the mortality at 100 mg/kg in test [9] and in test [13] was 100% throughout. Besides, the mortality at 10 mg/kg worked out at 100% in test [10] and 79% in [11]. For the same compound, the mortality at 25 mg/kg in test [12] and in test [14] was 100% throughout.
